# Assay results reported in ChEMBL document CHEMBL3393037, “Design, synthesis, and biological evaluation of aminothiazole derivatives against the fungal pathogens Histoplasma capsulatum and Cryptococcus neoformans” (Bioorg Med Chem, 2015).
# Columns and labels:
# [1] = Antifungal activity against Histoplasma capsulatum G217B ATCC 26032 assessed as inhibition of visible growth after 5 days; format: functional
# How it was run: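 Wild-type G217B yeasts kept in HMM at 37 °C under 5% CO2. Wells held 2×10^5 yeasts (hemocytometer count) with a two-fold dilution series from 40 to 0.078 µM, at 1% DMSO in the top dilution. Plates were agitated twice daily and growth followed by A595 over 5 days. MIC is the lowest concentration with no visible growth on visual inspection of the plates.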
# Cryptococcus neoformans = test: Antifungal activity against Cryptococcus neoformans MATalpha serotype A strain H99 assessed as inhibition of visible growth after 5 days; format: functional; details: MATalpha serotype A strain H99, 120 h
# [2] = Cytotoxicity against human HepG2 cells after 72 hrs by crystal violet staining method; format: cell-based; details: for CC50 at 72 h: read-out: MIC50; for MCC at 72 h: read-out: MIC
# How it was run: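 HepG2 cells in MEM with 10% FBS and 2 mM L-glutamine were seeded at 1×10^4 per well and left to adhere overnight. Compound was added at 0.3 to 80 µM for 72 h. Cells were fixed in 3% paraformaldehyde, stained with 0.1% crystal violet, and the dye taken up in 10% acetic acid and read at A590. Values were normalised to DMSO-matched controls, in triplicate.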
# [3] = Selectivity index, ratio of MIC50 for human HepG2 cells to MIC50 for Histoplasma capsulatum strain G217B ATCC 26032
# [4] = Cytotoxicity against mouse P388D1 […] cells after 48 hrs by crystal violet staining method; format: cell-based; details: P388D1, 48 h
Compound,MIC [1] [µM],MIC50 [1] [µM],MIC (Cryptococcus neoformans) [µM],MIC50 (Cryptococcus neoformans) [µM],CC50 at 72 h [2] [µM],Ratio [3],MCC at 72 h [2] [µM],IC50 [4] [µM]
O=C(Nc1ncc(Cc2ccccc2)s1)N1CCOCC1,> 20,> 10,,,,,,
O=C(Nc1ncc(CC2CCCCC2)s1)C1CCCCC1,2.5,0.7,> 20,> 10,,,,
O=C(Nc1ncc(Cc2ccc3ccccc3c2)s1)c1ccccc1,> 20,> 10,,,,,,
O=C(Nc1ncc(Cc2ccc(F)cc2)s1)C1CCCCC1,20,4.4,,,,,,
CC(C)C(=O)Nc1ncc(CC2CCCCC2)s1,> 20,> 10,,,,,,
O=C(CCC1CCCCC1)Nc1nc(-c2ccccc2)cs1,> 20,> 10,,,,,,
O=C(Nc1ncc(CCc2ccccc2)s1)C1CCCC1,2.5,0.9,5,2.7,,,,
O=C(CCC1CCCCC1)Nc1ncc(CC2CCCCC2)s1,5,0.8,> 20,9.6,,,,
O=C(CCC1CCCCC1)Nc1ncc(CCc2ccccc2)s1,2.5,0.7,> 20,> 10,> 40,>50,,
O=C(CCC1CCCCC1)Nc1ncc(Cc2ccccc2Cl)s1,2.5,0.9,> 20,> 10,,,,
O=C(Nc1ncc(Cc2cccc3ccccc23)s1)C12CC3CC(CC(C3)C1)C2,> 20,> 10,,,,,,
O=C(Nc1ncc(-c2ccccc2)s1)C1CCCCC1,> 20,> 10,,,,,,
O=C(Nc1ncc(CC2CCCCC2)s1)C12CC3CC(CC(C3)C1)C2,> 20,> 10,,,,,,
O=C(CCC1CCCCC1)Nc1ncc(Cc2ccc(F)cc2)s1,> 20,> 10,,,,,,
O=C(Nc1nc(C23CC4CC(CC(C4)C2)C3)cs1)C1CCCC1,20,7.4,,,,,,
CN1CCC(C(=O)Nc2ncc(Cc3ccccc3)s2)CC1,> 20,> 10,,,,,,
O=C(Nc1ncc(Cc2ccc3ccccc3c2)s1)C12CC3CC(CC(C3)C1)C2,> 20,> 10,,,,,,
CN(C(=O)CCC1CCCCC1)c1ncc(Cc2ccccc2)s1,> 20,> 10,,,,,,
O=C(CCC1CCCCC1)Nc1ncc(Cc2ccccc2F)s1,2.5,1,> 20,> 10,,,,
O=C(/C=C/C1CCCCC1)Nc1ncc(Cc2ccccc2)s1,> 20,> 10,,,,,,
O=C(Nc1ncc(Cc2ccccc2)s1)C(F)(F)F,> 20,> 10,,,,,,
O=C(Nc1ncc(-c2ccccc2)s1)C1CCCC1,> 20,> 10,,,,,,
O=C(CCC1CCCCC1)Nc1ncc(Cc2ccccc2)s1,1.3,0.7,> 20,> 10,> 40,>44,,

Compound,MIC [1] [µM],MIC50 [1] [µM],MIC (Cryptococcus neoformans) [µM],MIC50 (Cryptococcus neoformans) [µM],CC50 at 72 h [2] [µM],Ratio [3],MCC at 72 h [2] [µM],IC50 [4] [µM]
O=C(Nc1ncc(Cc2ccc(F)cc2)s1)C1CCCC1,20,5.2,,,,,,
O=C(Nc1ncc(Cc2ccccc2)s1)C1COc2ccccc2C1 (stereo not given),> 20,> 10,,,,,,
O=C(CCC1CCCCC1)Nc1ncc(Cc2cccc3ccccc23)s1,1.3,0.4,> 20,> 10,> 40,>100,,
Cc1nc(NC(=O)CCC2CCCCC2)sc1Cc1ccccc1,> 20,> 10,,,,,,
O=C(CCC1CCCCC1)Nc1ncc(Cc2cccc(F)c2)s1,2.5,0.8,> 20,> 10,40,57,,
O=C(Nc1nc(-c2ccccc2)cs1)C1CCCC1,> 20,> 10,,,,,,
O=C(CCC1CCCCC1)Nc1ncc(Cc2cccc(Cl)c2)s1,2.5,1.1,> 20,> 10,39,65,,
O=C(Nc1ncc(Cc2ccccc2)s1)C1CCSCC1,10,4.8,,,,,,
CC(C)(C)OC(=O)Nc1ncc(C(O)c2ccccc2)s1 (stereo not given),> 20,> 10,,,,,,
O=C(Nc1ncc(Cc2ccccc2)s1)N1CCCCC1,> 20,> 10,,,,,,
O=C(Nc1ncc(Cc2ccccc2)s1)c1cnc(-c2cccs2)s1,> 20,> 10,,,,,,
O=C(Nc1ncc(Cc2ccc3ccccc3c2)s1)C1CCCCC1,> 20,> 10,,,,,,
CC(C)C(=O)Nc1ncc(Cc2ccc3ccccc3c2)s1,20,4.5,,,,,,
O=C(CC1CCCCC1)Nc1ncc(Cc2cccc3ccccc23)s1,0.6,0.4,> 20,> 10,37,92,,
CC(C)C(=O)Nc1nc(C23CC4CC(CC(C4)C2)C3)cs1,> 20,> 10,,,,,,
O=C(Nc1ncc(Cc2ccccc2)s1)C1CCOCC1,> 20,> 10,,,,,,
O=C(Nc1ncc(Cc2ccccc2)s1)C12CC3CC(CC(C3)C1)C2,10,5,,,,,,
O=C(Nc1ncc(Cc2cccc3ccccc23)s1)C1CCCC1,1.3,0.8,1.3,0.8,> 40,>57,,
O=C(Nc1ncc(CC2CCCCC2)s1)c1ccccc1,10,4.6,,,,,,
NC(=O)c1cc(-c2ccccc2)sc1NC(=O)c1ccc2c(c1)OCCO2,,2.5,,,,,10,
O=C(CC1CCCCC1)Nc1nc(C23CC4CC(CC(C4)C2)C3)cs1,> 20,> 10,,,,,,
O=C(CCC1CCCCC1)Nc1ncc(Cc2cccc(C(F)(F)F)c2)s1,> 20,> 10,,,,,,
O=C(CC1CCCCC1)Nc1ncc(Cc2ccccc2)s1,2.5,0.7,> 20,> 10,> 40,>44,,

Compound,MIC [1] [µM],MIC50 [1] [µM],MIC (Cryptococcus neoformans) [µM],MIC50 (Cryptococcus neoformans) [µM],CC50 at 72 h [2] [µM],Ratio [3],MCC at 72 h [2] [µM],IC50 [4] [µM]
O=C(CC1CCCCC1)Nc1ncc(Cc2ccc3ccccc3c2)s1,20,5.7,,,,,,
O=C(CC1CCCCC1)Nc1ncc(-c2ccccc2)s1,> 20,> 10,,,,,,
Nc1ncc(Cc2ccccc2)s1,> 20,> 10,,,,,,
O=C(CCC1CCCCC1)Nc1ncc(-c2ccccc2)s1,> 20,> 10,,,,,,
O=C(Nc1ncc(Cc2ccccc2)s1)c1ccccc1,> 20,> 10,,,,,,
O=C(CCC1CCCCC1)Nc1nnc(Cc2ccccc2)s1,> 20,> 10,,,,,,
Cc1cccc(Cc2cnc(NC(=O)C3CCC3)s2)c1,,2.5,,,,,20,
O=C(CCC1CCCCC1)Nc1ncc(Cc2ccc3ccccc3c2)s1,> 20,> 10,,,,,,
O=C(Nc1ncc(Cc2ccccc2)s1)C1CCCCC1,5,1.6,5,1.3,> 40,>21,,
O=C(Nc1ncc(Cc2ccccc2)s1)C1CCCC1,5,1.6,10,3.6,> 40,>24,,
O=C(Nc1ncc(Cc2cccc3ccccc23)s1)C(F)(F)F,> 20,> 10,,,,,,
CC(C)C(=O)Nc1ncc(Cc2cccc3ccccc23)s1,2.5,1.5,> 20,> 10,,,,
O=C(Nc1ncc(Cc2cccc3ccccc23)s1)c1ccccc1,> 20,> 10,,,,,,
O=C(Nc1ncc(Cc2cccc3ccccc23)s1)C1CCCCC1,0.6,0.4,0.6,0.4,39,97,,54
O=C(Nc1nc(C23CC4CC(CC(C4)C2)C3)cs1)C1CCCCC1,5,2.5,> 20,> 10,,,,
O=C(Nc1nc(C23CC4CC(CC(C4)C2)C3)cs1)c1ccccc1,10,3.1,20,8.3,,,,
O=C(CCC1CCCCC1)Nc1nc(C23CC4CC(CC(C4)C2)C3)cs1,20,5.2,,,,,,
O=C(CC1CCCCC1)Nc1ncc(CC2CCCCC2)s1,> 20,> 10,,,,,,
CC(C)C(=O)Nc1ncc(Cc2ccccc2)s1,20,6.7,,,,,,
O=C(Nc1ncc(Cc2ccccc2)s1)N1CCCC1,> 20,> 10,,,,,,
COc1ccc(Cc2cnc(NC(=O)/C=C/c3ccco3)s2)cc1,> 20,> 10,,,,,,
